Assay results from ChEMBL document CHEMBL4321862, “Application of Bivalent Bioisostere Concept on Design and Discovery of Potent Opioid Receptor Modulators” (J Med Chem, 2019).
The source made the active and inactive calls.

Experiments:
[1] = Selectivity index, ratio of Ki for human delta opioid receptor expressed in CHO cells to Ki for mouse mu opioid receptor expressed in CHO cells
[2] = Selectivity index, ratio of Ki for mouse kappa opioid receptor expressed in CHO cells to Ki for mouse mu opioid receptor expressed in CHO cells
[3] = target: Kappa-type opioid receptor (Mus musculus, UniProt P33534); assay: Displacement of [3H]-[…] from mouse kappa opioid receptor expressed in CHO cells incubated for […] by competitive radioligand binding assay; assay type: cell-based
[4] = target: T1, Mu-type opioid receptor (Mus musculus, UniProt P42866); assay: Agonist activity at recombinant mouse mu opioid receptor expressed in CHO cell membrane assessed as [35]-GTPgammaS binding incubated for […] by scintillation counting method
[5] = target: Mu-type opioid receptor (Mus musculus) (UniProt P42866); assay: Agonist activity at recombinant mouse mu opioid receptor expressed in CHO cell membrane assessed as [35]-GTPgammaS binding incubated for […] by scintillation counting method relative to DAMGO
[6] = target: T1, Mu-type opioid receptor; assay: Displacement of [3H]-Naloxone from mouse mu opioid receptor expressed in CHO cells incubated for […] by competitive radioligand binding assay; assay type: cell-based
[7] = target: Delta-type opioid receptor (Homo sapiens, UniProt P41143); assay: Displacement of [3H]-[…] from human delta opioid receptor expressed in CHO cells incubated for […] by competitive radioligand binding assay; assay type: cell-based
[8] = tested on: Mus musculus; assay: Antinociceptive activity in Swiss Webster mouse assessed as increase in latency to tail withdrawal at 10 mg/kg, sc observed for 20 mins by warm water tail withdrawal assay; assay type: functional, organism-based
Summary of the method: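 Male Swiss Webster mice, 25–30 g, n = 5 per group, baseline tail latency 2–4 s accepted. Compound given s.c. in saline or water. Tail immersed in 56 ± 0.1 °C water 20 min post-dose, 10 s cutoff. %MPE = [(test − control)/(10 − control)] × 100. Saline and morphine as controls.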

[9] = tested on: Mus musculus; assay: Inhibition of morphine-induced antinociceptive activity in Swiss Webster mouse assessed as decrease in latency to tail withdrawal at 10 mg/kg, sc administered 5 mins before morphine stimulation observed for 20 mins by warm water tail withdrawal assay; assay type: functional, organism-based
Summary of the method: (§1)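 Male Swiss Webster mice, n ≥ 5, baseline latency 2–4 s. Test compound given s.c. 5 min before morphine 10 mg/kg. Tail immersion at 56 ± 0.1 °C 20 min after morphine, 10 s cutoff, %MPE per mouse.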

[10] = tested on: Mus musculus; assay: Inhibition of morphine-induced antinociceptive activity in subcutaneously dosed Swiss Webster mouse assessed as decrease in latency to tail withdrawal administered 5 mins before morphine stimulation observed for 20 mins by warm water tail withdrawal assay; assay type: functional; summary of the method: as §1
[11] = target: Mu-type opioid receptor (Mus musculus) (UniProt P42866); assay: Agonist activity at mouse mu opioid receptor expressed in CHO cells assessed as inhibition of forskolin-induced cAMP formation incubated for 8 min followed by forskolin stimulation by ELISA; assay type: functional, cell-based
Summary of the method: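 mMOR-CHO cells grown to confluency, pre-incubated 30 min at 37°C with 1 mM IBMX, 200 μM Ro 20-1724, bovine serum albumin and 20 mM HEPES (pH 7.2-7.5). Ligand then added with 10 μM forskolin for 8 min at 37°C. Media removed, cells rinsed with PBS, cAMP measured by ELISA. DMEM/F12 used as solvent throughout.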

[12] = tested on: Mus musculus; assay: Inhibition of opioid-withdrawal symptom in morphine-pelleted Swiss Webster mouse assessed as reduction in wet dog shakes at 1 mg/kg, sc observed after 20 mins; assay type: functional, organism-based
Summary of the method: (§2)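 Male Swiss Webster mice, n = 5, implanted with 75 mg morphine pellet at base of neck. After 72 h, 30 min habituation in observation chamber, then test compound s.c. Wet-dog shakes, escape jumps and paw tremors counted over 20 min.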

[13] = tested on: Mus musculus; assay: Inhibition of opioid-withdrawal symptom in morphine-pelleted Swiss Webster mouse assessed as reduction in escape jumps at 1 mg/kg, sc observed after 20 mins; assay type: functional, organism-based; summary of the method: as §2
[14] = tested on: Mus musculus; assay: Inhibition of opioid-withdrawal symptom in morphine-pelleted Swiss Webster mouse assessed as reduction in paw tremors at 1 mg/kg, sc observed after 20 mins; assay type: functional, organism-based; summary of the method: as §2

SMILES	Ratio Ki [1]	Ratio Ki [2]	Ki [3] [nM]	EC50 [4] [nM]	Emax [5] [%]	Ki [6] [nM]	Ki [7] [nM]	Activity [8]	inhibition [9]	AD50 [10] [mg/kg]	Emax [11] [%]	inhibition [12]	inhibition [13]	inhibition [14]
Cl.O=C(N[C@H]1CC[C@@]2(O)[C@H]3Cc4ccc(O)c5c4[C@@]2(CCN3CC2CC2)[C@H]1O5)c1ccc2ccsc2c1	79.6	13.3	3.72	3.01	18.1	0.28	22.3	–	–	–	–	–	–	–
Cl.O=C(N[C@@H]1CC[C@@]2(O)[C@H]3Cc4ccc(O)c5c4[C@@]2(CCN3CC2CC2)[C@H]1O5)c1cc2ccccc2s1	9.9	1.4	0.2	0.24	59	0.14	1.39	Active	–	–	–	–	–	–
Cl.O=C(N[C@@H]1CC[C@@]2(O)[C@H]3Cc4ccc(O)c5c4[C@@]2(CCN3CC2CC2)[C@H]1O5)c1cc2ccccc2o1	12.1	1.4	0.23	0.39	64.5	0.16	1.94	Active	–	–	–	–	–	–
Cl.O=C(N[C@@H]1CC[C@@]2(O)[C@H]3Cc4ccc(O)c5c4[C@@]2(CCN3CC2CC2)[C@H]1O5)c1cccc2ccsc12	204.9	8.5	1.62	2.97	–	0.19	38.9	–	–	–	–	–	–	–
Cl.O=C(N[C@H]1CC[C@@]2(O)[C@H]3Cc4ccc(O)c5c4[C@@]2(CCN3CC2CC2)[C@H]1O5)c1cc2ccccc2s1	53	4.5	1.21	4.02	22.9	0.27	14.3	–	–	–	–	–	–	–
Cl.O=C(N[C@H]1CC[C@@]2(O)[C@H]3Cc4ccc(O)c5c4[C@@]2(CCN3CC2CC2)[C@H]1O5)c1cc2ccccc2o1	81.6	3.8	1.67	5.52	34	0.44	35.9	–	Active	3.21	–	–	–	–
Cl.O=C(N[C@H]1CC[C@@]2(O)[C@H]3Cc4ccc(O)c5c4[C@@]2(CCN3CC2CC2)[C@H]1O5)c1ccc2ccoc2c1	105.8	5.7	1.66	2.23	30.5	0.29	30.7	–	–	–	–	–	–	–
Cl.O=C(N[C@@H]1CC[C@@]2(O)[C@H]3Cc4ccc(O)c5c4[C@@]2(CCN3CC2CC2)[C@H]1O5)c1ccc2occc2c1	35.4	1.4	0.21	0.41	52.2	0.15	5.31	Active	–	–	–	–	–	–
C[C@@H](NC(=O)[C@@H](N)Cc1ccc(O)cc1)C(=O)NCC(=O)N(C)[C@@H](Cc1ccccc1)C(=O)NCCO	–	–	–	–	–	–	–	–	–	–	82.4	–	–	–
Cl.O=C(N[C@@H]1CC[C@@]2(O)[C@H]3Cc4ccc(O)c5c4[C@@]2(CCN3CC2CC2)[C@H]1O5)c1ccc2ccoc2c1	68.1	1.7	0.3	0.59	21.1	0.18	12.3	Active	–	–	–	–	–	–
Cl.O=C(N[C@H]1CC[C@@]2(O)[C@H]3Cc4ccc(O)c5c4[C@@]2(CCN3CC2CC2)[C@H]1O5)c1coc2ccccc12	62.3	12.5	3.37	1.57	18.7	0.27	16.8	–	Active	2.51	–	–	–	–
Cl.O=C(N[C@@H]1CC[C@@]2(O)[C@H]3Cc4ccc(O)c5c4[C@@]2(CCN3CC2CC2)[C@H]1O5)c1cccc2sccc12	150.3	4.7	0.75	0.32	23.1	0.16	24	–	–	–	–	–	–	–
Cl.O=C(N[C@H]1CC[C@@]2(O)[C@H]3Cc4ccc(O)c5c4[C@@]2(CCN3CC2CC2)[C@H]1O5)c1cccc2sccc12	26.3	9	2.35	1.05	16.1	0.26	6.85	–	–	–	–	–	–	–
Cl.O=C(N[C@@H]1CC[C@@]2(O)[C@H]3Cc4ccc(O)c5c4[C@@]2(CCN3CC2CC2)[C@H]1O5)c1ccc2sccc2c1	9.7	1.5	0.21	0.19	75.4	0.14	1.36	Active	–	–	–	–	–	–
Cl.O=C(N[C@H]1CC[C@@]2(O)[C@H]3Cc4ccc(O)c5c4[C@@]2(CCN3CC2CC2)[C@H]1O5)c1ccc2sccc2c1	30.4	5.6	2.19	2.47	18.9	0.39	11.9	–	–	–	–	–	–	–
Cl.O=C(N[C@@H]1CC[C@@]2(O)[C@H]3Cc4ccc(O)c5c4[C@@]2(CCN3CC2CC2)[C@H]1O5)c1cccc2occc12	415	4.7	0.8	0.59	23.6	0.17	70.5	–	Active	2.79	–	–	–	–
Cl.O=C(N[C@H]1CC[C@@]2(O)[C@H]3Cc4ccc(O)c5c4[C@@]2(CCN3CC2CC2)[C@H]1O5)c1csc2ccccc12	45.4	11.9	2.39	1.85	14.3	0.2	9.07	–	–	–	–	–	–	–
Cl.O=C(N[C@@H]1CC[C@@]2(O)[C@H]3Cc4ccc(O)c5c4[C@@]2(CCN3CC2CC2)[C@H]1O5)c1csc2ccccc12	133.21	3.4	0.48	0.37	29.9	0.14	18.6	–	–	–	–	–	–	–
C=CCN1CC[C@]23c4c5ccc(O)c4O[C@H]2C(=O)CC[C@@]3(O)[C@H]1C5	–	–	–	–	–	–	–	–	–	–	–	Active	Active	Active
Cl.O=C(N[C@H]1CC[C@@]2(O)[C@H]3Cc4ccc(O)c5c4[C@@]2(CCN3CC2CC2)[C@H]1O5)c1ccc2occc2c1	82.9	12.1	4.23	3.72	17.7	0.35	29	–	Active	2.03	–	–	–	–
O=C(N[C@H]1CC[C@@]2(O)[C@H]3Cc4ccc(O)c5c4[C@@]2(CCN3CC2CC2)[C@H]1O5)c1cccc2ccoc12	–	–	5.12	–	12.9	–	–	–	–	–	–	–	–	–
Cl.O=C(N[C@@H]1CC[C@@]2(O)[C@H]3Cc4ccc(O)c5c4[C@@]2(CCN3CC2CC2)[C@H]1O5)c1coc2ccccc12	79.2	2.3	0.3	0.47	43.2	0.13	10.3	–	–	–	–	–	–	–
Cl.O=C(N[C@@H]1CC[C@@]2(O)[C@H]3Cc4ccc(O)c5c4[C@@]2(CCN3CC2CC2)[C@H]1O5)c1ccc2ccsc2c1	13.6	1.3	0.2	0.21	58.7	0.15	2.04	Active	–	–	–	–	–	–
